This is an account of results in ChEMBL document CHEMBL4513216, “Probing the Open Global Health Chemical Diversity Library for Multistage-Active Starting Points for Next-Generation Antimalarials” (ACS Infect Dis, 2020).

A short description of this series: Toxicity liver stage against HepG2, at 10uM. The series is classed as cell-based. On the set-up: test concentration 10 uM, cell line HepG2-A16-CD81EGFP. Particulars: human, HepG2-A16-CD81EGFP cells; read-out: INHIBITION
The gist of the method:
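Uninfected HepG2-A16-CD81EGFP cells, 3 × 10^3 per well, 1536-well, plated on prespotted compound at 10 μM final, parasite-free screening media added to match infected plates; puromycin 10 μM positive, DMSO 0.5% negative; run in parallel with 48 h PbLuc assay at 37 °C, 5% CO2; viability by CellTiter-Glo luminescence, normalized to controls.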
On to `CN1CCOC[C@H]1c1nc(-c2cccc(F)c2)c[nH]1`, for which the cytotoxicity at 10 µM was -3.68%.
As to `Cc1cc2nc(CO[C@H]3CN(C(=O)C4CC4)C[C@H]3F)[nH]c2cc1C`, the cytotoxicity at 10 µM was -43.4%.
`CN1C[C@H](O)[C@]2(CCN(C(=O)COc3ccccc3)C2)S1(=O)=O`: the cytotoxicity at 10 µM worked out at 1.32%.
As to `Cc1cc(CNC(=O)c2ccno2)c(C)o1`, the cytotoxicity at 10 µM was -6.39%.
`Cc1ccccc1C(=O)N1CCCn2cnc(CN3CCCC3=O)c2C1`: the cytotoxicity at 10 µM worked out at 10.2%.
Turning to `O=C(COc1coc(CN2CCCCC2)cc1=O)NCc1ccccc1`, the cytotoxicity at 10 µM was -7.25%.
As for `COCC1CC2(CCN(C(=O)c3cccc(C)c3)CC2)CO1` (centres undefined), the cytotoxicity at 10 µM was -5.15%.
As for `O=C(c1ccc(F)c(F)c1)N1CCN2CCCC2C1` (centres undefined), the cytotoxicity at 10 µM is -7.09%.
In the case of `CCOc1cc(C(=O)N2CCN(CC)CC2)cc2occc12`, the cytotoxicity at 10 µM was 4.37%.
Then `Oc1ccccc1-c1n[nH]c(C2CC2)n1`, with 5.84%; and `CC(=O)N1CCC(Cc2ccc(-c3ccnn3C)nc2)CC1`, with 2.74%.
For the compound `O=C(Cc1cccc(F)c1)N1CCCCC1c1ccn2ccnc2n1` (centres undefined), the cytotoxicity at 10 µM was -0.619%.
In the case of `Cc1cccc(CN2CCCC3(Cc4ccccc4CNC3=O)C2)n1` (centres undefined), the cytotoxicity at 10 µM is 5.37%.
With `CC(C)(C)NCC(=O)N1CCCC(n2ccnc2)C1` (centres undefined), the cytotoxicity at 10 µM was determined as 0.462%.
Consider `CCOCc1ccc(NCc2cnc(N3CCN(C)CC3)nc2)cc1`, for which the cytotoxicity at 10 µM was 12.1%.
Take `O=C(CN1C(=O)CCCc2sccc21)NC1CCc2nccn2C1` (centres undefined): the cytotoxicity at 10 µM stood at 9.29%.
`Cc1cccc(COc2ccc(C(C)NS(N)(=O)=O)cc2)c1` (centres undefined): the cytotoxicity at 10 µM is -6.96%.
Take `CSc1ncccc1C(=O)Nc1ccc(Cn2ccccc2=O)cc1`: the cytotoxicity at 10 µM was found to be 2.77%.
Turning to `COc1cc(CNC(=O)COC2CCCC2)ccc1O`, the cytotoxicity at 10 µM was -7.2%.
`CCOCCN(C)C(c1cccnc1)c1ccc(F)cc1F` (centres undefined): the cytotoxicity at 10 µM was 5.64%.
With `COC(=O)N(C)CCCC(=O)Nc1[nH]nc(-c2ccncc2)c1C`, the cytotoxicity at 10 µM is -0.946%.
Then `Cc1cnc2c(S(=O)(=O)NC(=O)C(C)OCC3CC3)cccc2c1` (centres undefined), with -1%; and `CC(C)NC(=O)C(C(C)C)n1cnc2cc(F)c(F)cc21` (centres undefined), with 12.5%; and `COCCOCCC(=O)Nc1c(-c2ccc(F)cc2)ncn1C`, with -3.31%.
In the case of `Cc1nnc(CN(Cc2cccc(Br)c2)C2CC2)o1`, the cytotoxicity at 10 µM was 3.94%.
As to `Cc1nsc(NCc2ccc(CS(=O)(=O)NC(C)C)cc2)n1`, the cytotoxicity at 10 µM was -2.8%.
Then `COc1cccc(C2=CCN(CCN3CCOC3=O)CC2)c1`, with -7.52%; and `CCc1noc(CN(C)C(=O)C(C)(C)Oc2cccc(Cl)c2)n1`, with -3.63%; and `CN1CCN(C(=O)CCc2cc(Br)cs2)CC1`, with -5.35%.
As to `Cc1ccc(NC(=O)NC(C)c2nc[nH]n2)s1` (centres undefined), the cytotoxicity at 10 µM is -2.18%.
For `CCC(C)(NCC(=O)Nc1ccccc1)c1nc(C)cs1` (centres undefined) the value was -8.66%; for `O=C(NCCCn1cccn1)N1CCCC1c1ccncc1` (centres undefined), 21.5%; for `Cc1nnc(NCC2(c3ccccc3)CC2)c(C#N)c1C`, 3.51%.
Consider `CC(CNC(=O)Nc1ccc(N(C)C)nc1)Cn1cccn1` (centres undefined), for which the cytotoxicity at 10 µM is 6.95%.
For `CS(=O)(=O)CCNC(=O)C1(c2cccc(Cl)c2)CCCCC1` the value was 8.68%; for `CS(=O)(=O)NCC1CCCN(C(=O)Nc2ccccc2Cl)C1` (centres undefined), -9.73%; for `CCc1cnc(N2CC3(CCN(S(=O)(=O)C4CC4)C3)C2)nc1`, -109%.
For `Cn1cc(-c2nnn3c2COC(CNCc2nccs2)C3)cn1` (centres undefined) the value was -4.89%; for `COc1ccccc1-c1ncc(CN2CCCC[C@H](N(C)C)C2)s1`, -5.23%; for `OCC1(O)CCCN(Cc2noc(-c3ccccc3)n2)C1` (centres undefined), -4.76%.
Take `Cc1cccc(-n2nc(CC(C)C)nc2[C@H](C)O)c1`: the cytotoxicity at 10 µM came to 5.54%.
For `COC(=O)c1cc(OCC2CCC2)cc(C(=O)N[C@H](C)C(N)=O)c1` the value was 16.6%; for `Cc1cc(C2CCC2)nc(NCC(C)(C)N2CCOCC2)n1`, 11.5%.
With `CN(C)[C@H]1CCN(c2nc(C(C)(C)C)nc3c2cnn3C)C1`, the cytotoxicity at 10 µM is -6.12%.
Turning to `CSCc1noc(-c2ccc(C)c(N3CCNC3=O)c2)n1`, the cytotoxicity at 10 µM is -8.77%.
Regarding `CCN(C)C(=O)CN1CCC(c2cc(N3CCOCC3)nc(C)n2)CC1`, the cytotoxicity at 10 µM was -2.02%.
In the case of `CCCc1nc(C(=O)N2CCn3nc(C(=O)OC)cc3C2)cs1`, the cytotoxicity at 10 µM was 8.87%.
With `CCN1CCN(C(C)(C)CNc2nc(C)cc(C3CCC3)n2)CC1`, the cytotoxicity at 10 µM amounted to 1.47%.
Turning to `CC1COCCN1Cc1nc(-c2cccc(C(F)(F)F)c2)no1` (centres undefined), the cytotoxicity at 10 µM was -13.9%.
As for `c1ccc(-c2nnc(CN3CCCC(Cn4cncn4)C3)o2)cc1` (centres undefined), the cytotoxicity at 10 µM is -7.51%.
Take `CCC1c2ccsc2CCN1C(=O)NCc1cccnc1OC` (centres undefined): the cytotoxicity at 10 µM is -2.28%.
For `Cc1ccc(NC2CCN(C(=O)c3c(C)oc(C)c3C)CC2)nn1`, the cytotoxicity at 10 µM is -2.4%.
Take `COc1ccc(C(CNC(=O)Nc2cc(C)nn2C)N(C)C)cc1` (centres undefined): the cytotoxicity at 10 µM amounted to 3.31%.
Consider `CC1CCCN(C(=O)NCCCn2cncn2)C1` (centres undefined), for which the cytotoxicity at 10 µM was -3.98%.
With `CC(C)Oc1ncccc1CNC(=O)N1CCSCC1`, the cytotoxicity at 10 µM was -11.8%.
Regarding `O=C(Cc1ccc2c(c1)CCO2)N1CCN(c2nccs2)CC1`, the cytotoxicity at 10 µM is -10.7%.
Regarding `CCn1ncc2c1CCCC2NCc1cc(C)ccc1OC` (centres undefined), the cytotoxicity at 10 µM is 1.8%.
`Cc1cnc(CN(C)C2CCN(CC(=O)Nc3nccs3)C2)o1` (centres undefined): the cytotoxicity at 10 µM is -1.49%.
For `CCc1n[nH]c(C2CN(Cc3nnc(C4CCC4)o3)CCO2)n1` (centres undefined) the value was -6.28%.
`COCCc1noc(CN(C)C2CCCN(c3cccnn3)C2)n1` (centres undefined): the cytotoxicity at 10 µM is -8.64%.
For `COc1ncccc1NC(=O)C1CC1` the value was -19.2%; for `Cn1cnc2c1CCN(CCOc1ccc(C#N)cc1)C2`, -9.47%; for `Cc1cccc(-c2noc(CN3CCCCC3Cn3cncn3)n2)c1` (centres undefined), -4.32%.
Turning to `CC(Cc1cccs1)NC(=O)CCn1cccn1` (centres undefined), the cytotoxicity at 10 µM was -14.7%.
Then `CCc1n[nH]c(C2CN(CCCS(C)(=O)=O)CCO2)n1` (centres undefined), with -3.48%; and `Clc1ccc(OCCNCCn2cccn2)cc1`, with -14.4%.
For the compound `O=C(CCN1CCCC1c1cccc(F)c1)N1CCc2sccc2C1` (centres undefined), the cytotoxicity at 10 µM was -10.7%.
On to `CC1CCN(Cn2nc(-c3ccc(F)cc3)oc2=O)CC1`, for which the cytotoxicity at 10 µM is -2.55%.
For `CCOCC(O)CN1CCN(C(=O)Cc2ccc3c(c2)CCO3)CC1` (centres undefined) the value was -18.5%; for `O=C(NCc1cc[nH]n1)N(CCCO)C1CCc2ccccc21` (centres undefined), -3.27%.
For the compound `Cc1nc(-c2ccccc2)n(CC(=O)N(C(C)C)C(C)C)n1`, the cytotoxicity at 10 µM was -4.57%.
`CNC(=O)c1cc2c(nc1N(C)C)CCN(S(=O)(=O)C1CC1)CC2`: the cytotoxicity at 10 µM came out at 0.118%.
For `NC(=O)COc1ccc(CNCc2ccc(F)cc2)cc1`, the cytotoxicity at 10 µM is -2.05%.
Take `C=c1ncsc1=C1NN=C(C2CCCN2C(=O)c2ccn(CC)n2)O1` (centres undefined): the cytotoxicity at 10 µM is -7.82%.
